These results are taken from ChEMBL document CHEMBL2034960, “Bryonolic acid transcriptional control of anti-inflammatory and antioxidant genes in macrophages in vitro and in vivo” (J Nat Prod, 2012).

The subject of test [1] is RAW264.7. Put plainly: Antiinflammatory activity in mouse RAW264.7 cells assessed as inhibition of LPS-induced iNOS protein expression at 50 uM after 24 hrs by immunoblot analysis relative to control. The test is classed as functional, cell-based. (In general: A western blot detects proteins with antibodies after separation by electrophoresis.)
The subject of test [2] is RAW264.7. Put plainly: Antiinflammatory activity in mouse RAW264.7 cells assessed as inhibition of LPS-induced iNOS protein expression at 100 uM after 24 hrs by immunoblot analysis. The test is classed as functional, cell-based.
The test system of test [3] is RAW264.7. Put plainly: Antiinflammatory activity in mouse RAW264.7 cells assessed as inhibition of LPS-induced iNOS […] expression at 50 uM after 24 hrs by immunoblot analysis. The test is classed as functional, cell-based.
The test system of test [4] is RAW264.7. Put plainly: Antioxidant activity in LPS-stimulated mouse RAW264.7 cells assessed as induction of HO-1 protein expression after 24 hrs by immunoblot analysis. The test is classed as functional, cell-based.
For test [5], the system named is RAW264.7. Put plainly: Antioxidant activity in LPS-stimulated mouse RAW264.7 cells assessed as induction of HO-1 protein expression at 50 uM after 24 hrs by immunoblot analysis. The format is functional, cell-based.
Test [6] deals with RAW264.7. Nature of the test: Antioxidant activity in LPS-stimulated mouse RAW264.7 cells assessed as induction of HO-1 mRNA expression at 100 uM after 24 hrs by RT-PCR analysis. The test is classed as functional, cell-based.
The subject of test [7] is RAW264.7. Put plainly: Antioxidant activity in mouse RAW264.7 cells assessed as induction of HO1 expression at 100 uM after 6 hrs by immunoblot analysis. The test is classed as functional, cell-based.
Test [8] concerns RAW264.7. Put plainly: Antioxidant activity in mouse RAW264.7 cells assessed as induction of HO1 expression at 100 uM after 48 hrs by immunoblot analysis. The format is functional, cell-based.
Test [9] concerns RAW264.7. Nature of the test: Antioxidant activity in mouse RAW264.7 cells assessed as induction of HO1 expression at 100 uM after 72 hrs by immunoblot analysis. The test is classed as functional, cell-based.
In test [10] the test system is RAW264.7. Put plainly: Antioxidant activity in mouse RAW264.7 cells assessed as induction of HO1 expression at 100 uM after 66 hrs by immunoblot analysis. The test is classed as functional, cell-based.
Test [11] concerns RAW264.7. Nature of the test: Induction of Nrf2 mRNA expression in mouse RAW264.7 cells at 100 uM after 20 hrs by quantitative RT-PCR analysis relative to control. The format is functional.
Test [12] concerns the target T1, Nuclear factor erythroid 2-related factor 2 (Mus musculus) (UniProt Q60795).
T1 sequence (whole entry): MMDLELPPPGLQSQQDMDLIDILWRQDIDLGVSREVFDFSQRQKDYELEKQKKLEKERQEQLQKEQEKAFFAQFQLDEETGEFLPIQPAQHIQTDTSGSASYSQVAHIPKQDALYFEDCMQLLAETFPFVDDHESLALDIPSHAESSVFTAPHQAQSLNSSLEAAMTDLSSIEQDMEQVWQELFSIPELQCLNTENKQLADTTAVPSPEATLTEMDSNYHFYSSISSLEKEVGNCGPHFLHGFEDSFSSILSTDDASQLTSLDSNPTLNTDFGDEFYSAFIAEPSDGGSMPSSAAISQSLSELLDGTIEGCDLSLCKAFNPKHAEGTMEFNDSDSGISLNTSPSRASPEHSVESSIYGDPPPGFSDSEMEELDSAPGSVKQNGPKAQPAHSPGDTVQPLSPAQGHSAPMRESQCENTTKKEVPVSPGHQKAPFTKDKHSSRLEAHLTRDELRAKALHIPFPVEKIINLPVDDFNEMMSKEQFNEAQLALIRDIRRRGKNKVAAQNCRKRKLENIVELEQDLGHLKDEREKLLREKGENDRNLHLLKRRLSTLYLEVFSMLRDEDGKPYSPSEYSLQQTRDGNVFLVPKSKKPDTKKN
Put plainly: Induction of Nrf2-mediated GR mRNA expression in mouse RAW264.7 cells at 100 uM after 20 hrs by quantitative RT-PCR analysis relative to control. The test is classed as cell-based.

For test [13], the target named is T1, Nuclear factor erythroid 2-related factor 2 (Mus musculus). Nature of the test: Induction of nuclear translocation of Nrf2 in mouse RAW264.7 cells assessed as decrease in cytoplasmic fraction at 100 uM after 1 hr. The format is cell-based. An outline of the steps:
(§1)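 RAW 264.7 macrophages treated with 50 or 100 μM compound for various times (1–4 h window examined). Cytoplasmic and nuclear fractions were separated and probed for Nrf2 by immunoblot. Translocation was scored as loss of cytoplasmic Nrf2 and nuclear accumulation relative to DMSO control.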

Test [14] has the same target. Nature of the test: Induction of nuclear translocation of Nrf2 in mouse RAW264.7 cells assessed as decrease in cytoplasmic fraction at 100 uM after 1 to 4 hrs. The test is classed as cell-based. An outline of the steps:
as §1

Test [15] has the same target. Put plainly: Induction of Nrf2-mediated HO1 mRNA expression in mouse RAW264.7 cells at 100 uM after 16 to 20 hrs by quantitative RT-PCR analysis relative to control. The test is classed as cell-based.
The target is the same in test [16]. Nature of the test: Induction of Nrf2-mediated NQO1 mRNA expression in mouse RAW264.7 cells at 100 uM after 16 to 20 hrs by quantitative RT-PCR analysis relative to control. The format is cell-based.
The target is the same in test [17]. Nature of the test: Induction of Nrf2-mediated CAT mRNA expression in mouse RAW264.7 cells at 100 uM after 4 to 24 hrs by quantitative RT-PCR analysis relative to control. The format is cell-based.
The target is the same in test [18]. Nature of the test: Induction of Nrf2-mediated HO1 […] expression in C57BL/6 mouse primary peritoneal macrophages at 10 uM after 48 hrs by immunoblot analysis.
In test [19] the test system is RAW264.7. Put plainly: Antiinflammatory activity in mouse RAW264.7 cells assessed as inhibition of LPS-induced iNOS protein expression at 50 to 100 uM by immunoblot analysis. The test is classed as functional, cell-based. To be noted: TDE = time-dependent effect.
The subject of test [20] is RAW264.7. Nature of the test: Antiinflammatory activity in mouse RAW264.7 cells assessed as inhibition of LPS-induced iNOS protein expression after 24 hrs by immunoblot analysis. The format is functional, cell-based.
Test [21] concerns RAW264.7. Put plainly: Antioxidant activity in mouse RAW264.7 cells assessed as induction of HO1 expression at 10 to 100 uM by immunoblot analysis. The format is functional, cell-based. To be noted: TDE = time-dependent effect.
In test [22] the test system is RAW264.7. Nature of the test: Antioxidant activity in LPS-stimulated mouse RAW264.7 cells assessed as induction of HO-1 […] expression after 24 hrs by immunoblot analysis. The format is functional, cell-based.
Another test has as its system Mus musculus. Put plainly: Induction of HO1 […] expression in Nrf2-knock out C57BL/6 mouse liver at 500 mg/kg, ip measured after 8 hrs by immunoblot analysis.

Activity calls are given as the source filed them. The calls are words filed in the database; no cut-off is given here.

For `CC1(C)[C@@H](O)CC[C@]2(C)C3=C(CC[C@@H]12)[C@@]1(C)CC[C@@]2(C)CC[C@@](C)(C(=O)O)C[C@H]2[C@]1(C)CC3` [BRYONOLIC ACID], the result in the test with RAW264.7 [1], with RAW264.7 [2], in the test with RAW264.7 [3], in the test with RAW264.7 [5], in the test on RAW264.7 [6] and in the test on RAW264.7 [7] was Active. The outcome (with RAW264.7 [8]; in test [13]; in test [14]; in [15]; in test [16]; in test [17]) was Active. Besides, the result in test [18] was Active. In addition, the Activity entry is “Dose-dependent effect” with RAW264.7 [4]; “tde” in the test with RAW264.7 [19]; “Dose-dependent effect” in the test on RAW264.7 [20]; “tde” in the test on RAW264.7 [21]; “Dose-dependent effect” with RAW264.7 [22]. Moreover, the outcome in the test on RAW264.7 [9], in the test with RAW264.7 [10] and in the test with Mus musculus was inactive. Also, the entries for the “fold change (FC)” value (in the test with RAW264.7 [11]; in [12]) were 1.8 and 1.5, respectively.
